Screens: PubChem BioAssay, several laboratories
CaV13 ICDI inh: Primary screen for inhibitors of IQ motif and Ca2+-dependent inactivation inhibitor domain binding in CACNA1D, Förster resonance energy transfer in living cells, … | HEK cells, CFP/YFP FRET ICDI-IQ, plate reader, 10 min; percent FRET-ratio fall versus neutral wells | inhibition, % at 12.3 µM | hit rate 0.098% among 340,000;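 active = mean replicate inhibition of at least 30% and at least 1% of replicates passing that level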;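 note: 0% = median of the neutral control wells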
Xi reactivation: activators of inactive X chromosome reactivation, primary screen, imaging, XiGFP fibroblasts, GFP high-content imaging, set 2; XiGFP mouse fibroblasts, % GFP-positive cells imaging, 3 d; cells co-treated with 5-aza-dC sensitizer; scaled so ellipticine positive control = 100%; activation, % at 7.58 µM; hit rate 0.055% among 360,000; AID 743238, 2013;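 active = mean normalized replicate activation at least 10% and every replicate at or above 10%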;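 note: 0% = median of on-plate neutral control wells and 100% = ellipticine 6 µM median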
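Material: XiGFP fibroblasts, SV40-immortalized; Buffer or medium: DMEM containing 5-aza-dC; Compound dosing: single point; Times: 3 days compound exposure.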
TROY NFkB inh: inhibitors of TROY-driven NF-kB signaling, primary screen, Q293 LMP1-TROYcd cells, NF-kB luciferase, uHTS; Q293 LMP1-TROYcd NF-kB luciferase reporter, 4 h; inhibition, % at 10 µM; hit rate 0.98% among 360,000;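 active = compounds whose plate-normalised and pattern-corrected inhibition of the luciferase reporter signal at the single screening dose is 50% or more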
LGR2 inh: inhibitors of bursicon-induced LGR2 CRE-luciferase signal, primary screen, cell-based, HEK293, CRE-luciferase reporter, bursicon stimulation; Drosophila bursicon receptor LGR2 (rickets); bursicon-stimulated, 4 h; inhibition, % at 9.99 µM; hit rate 0.35% among 380,000;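 active = drop in luminescence signal, shown as inhibition above about 50% in the replicate tests, limit read from the data, passing the limit was not always enough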;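 note: agonist challenge used bursicon conditioned medium at about half maximal strength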
TWEAK-Fn14 inh: inhibitors of TWEAK-Fn14 signaling, primary screen, luciferase reporter cells, uHTS; TWEAK-stimulated Fn14 reporter cells, luciferase luminescence, 8 h; inhibition, % at 10 µM; hit rate 2% among 360,000; AID 1159606, 2016; in the data active = inhibition above about 50%
The depositor's hits bear a star; x = no result shown. In the library only some 2% were active in any assay of this set; here they are far more common.

SMILES	CaV13 ICDI inh	Xi reactivation	TROY NFkB inh	LGR2 inh	TWEAK-Fn14 inh
COc1ccc(CCCc2nc3ccccc3[nH]2)cc1	-15	30*	-9	-19	-17
CC1CCN(c2ccc(-c3cccs3)nn2)CC1	-4	0	66*	75*	105*
O=C(Nc1cccc(Cl)c1)Nc1ccnc(-c2cccnc2)n1	-5	0	17	16	53*
COCCNc1ncnc2c1cnn2-c1ccc(Cl)cc1	-4	x	-53	x	54*
COCC(=O)N1CC2(C1)[C@@H](c1ccc(-c3ccc(F)cc3)cc1)[C@H](CO)N2C(C)=O	x	1	x	-6	x
C=C1C(=O)C23C(O)C1CCC2C12COC3(O)C(O)C1C(C)(C)CCC2O (configuration not stated)	x	x	47	x	75*
Cc1noc(C)c1S(=O)(=O)Nc1ccc2c(c1)CC(=O)N([C@@H](C)CO)C[C@H](C)[C@H](CN(C)S(=O)(=O)c1ccc(F)cc1)O2	x	-1	x	10	x
COc1ccc(-c2csc(NC(=O)C3CC(=O)N(c4ccc5c(c4)OCCO5)C3)n2)cc1 (configuration not stated)	-18	2	55*	24	85*
C[C@@H]1CN([C@@H](C)CO)C(=O)c2cc(NS(=O)(=O)c3ccc(F)cc3)ccc2O[C@@H](C)CCCCO[C@H]1CN(C)C(=O)Nc1ccc(F)cc1	x	0	x	2	x
CCc1c(C2(O)CCCCC2)[nH]c2ccc(C(F)(F)F)cc12	-9	0	56*	4	16
COc1ccc(OCC(=O)NNC(=O)C2CCN(c3ncnc4sc(C)c(C)c34)CC2)cc1	-3	0	26	15	38
C[C@@H]1CN([C@@H](C)CO)C(=O)c2cc(NS(=O)(=O)c3ccccc3)ccc2O[C@@H](C)CCCCO[C@@H]1CN(C)Cc1ccc(C(F)(F)F)cc1	x	0	x	23	x
N/C(=N\OC(=O)/C=C/c1ccccc1Cl)c1ccccn1	-3	0	68*	73*	75*
Cc1ccc(O)c(C(=O)/C=C/c2ccc3c(c2)OCCCO3)c1	x	1	-26	-30	56*
CS(=O)(=O)n1nc(OC(=O)c2cccc3ccccc23)cc1N	-2	x	40	x	56*
COc1cccc(C#Cc2ccc3c(c2)[C@@H]2[C@@H](CCN2S(=O)(=O)c2ccc(C)cc2)[C@H](CO)N3)c1	x	0	x	x	x
Fc1cccc(Cc2c(-c3ccco3)nc3ccc(Cl)cn23)c1	x	x	-4	x	54*
N#Cc1c(N)nc(Sc2ccc(Cl)cc2)c(C#N)c1-c1ccccc1Cl	-4	0	48	32	58*
Cc1ccccc1-c1ccc([C@@H]2[C@H](CO)N3CCCCN(C(=O)c4cccnc4)C[C@@H]23)cc1	x	0	x	8	x
CC(=C/c1ccccc1)/C=N/n1c(-c2ccncc2)n[nH]c1=S	-2	0	52*	17	78*
O=C(O)Cc1cn(-c2ccccc2)nc1-c1ccccc1	-2	0	1	-2	-5
O=S(=O)(NCC[C@@H]1CC[C@H](NS(=O)(=O)c2cccc(Cl)c2)[C@H](CO)O1)c1cccc(F)c1	x	0	x	0	x
COc1ccc(-c2cnc3c(c2)C(=O)N([C@H](C)CO)C[C@H](C)[C@H](CN(C)Cc2ccc(C(=O)O)cc2)O3)cc1	x	-1	x	-7	x
O=C(O)c1cnc(-c2ccccc2)nc1Sc1ccc(Cl)cc1Cl	-8	x	61*	x	-17
CCNC(=O)C[C@@H]1CC[C@@H]2[C@@H](COc3ccc(NC(=O)Nc4c(C)noc4C)cc3C(=O)N2C)O1	x	0	x	4	x
CN1CCS/C1=C\C=C1/SC(=S)N(CC(=O)O)C1=O	-23	0	-8	1	14
CCCNC(=O)N1CC2(CCN(CC3CCOCC3)CC2)c2c(n(C)c3cc(OC)ccc23)[C@@H]1CO	x	0	x	4	x
O=C(CC1CC1)N1[C@H](CO)[C@@H](c2ccccc2)C12CN(Cc1ccncc1)C2	x	0	x	11	x
COC(=O)C1=C(C)N(Cc2ccc(C(F)(F)F)cc2)C(=NCc2ccccc2)NC1c1cccc(C(F)(F)F)c1 (configuration not stated)	-4	0	x	8	x
